Rev-RRE block: HIV Rev-RRE protein-RNA interaction inhibition | Rev peptide-RRE RNA binding, FRET | actives 0.79% (n = 97,000) | inhibition, % at 8 µM | P05866;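 active means inhibition above the screen-wide mean plus 3 SD, cut at about 35% in these data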;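 further: 0% = median DMSO wells and 100% = median Neomycin B control wells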
Target sequence (P05866 whole entry, looked up): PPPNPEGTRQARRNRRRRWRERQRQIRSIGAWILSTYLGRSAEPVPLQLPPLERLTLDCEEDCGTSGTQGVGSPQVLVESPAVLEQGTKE
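assay system = Cy5-tagged RRE RNA duplex with fluorescein-tagged Rev peptide | incubation = 5 + 15 min at 25 °C | also added = labelled Rev peptide | measure = % inhibition of FRET ratio versus controls | benchmarks = DMSO wells as 0% and neomycin B wells as 100% inhibition | measured by = FRET fluorescence readout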
DAT uptake mod: human DAT dopamine uptake with cocaine, either direction. LLC-PK1 hDAT cells, [14C]-dopamine uptake with cocaine IC80; actives deviate in either direction. B-score at 10 µM. actives 1.3% (n = 110,000). AID 449768. Q01959;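 active means Z score or B-score, a plate-position-corrected score, falls beyond the plate's 99.7% confidence bounds, in either direction; inactive means both scores lie inside the 99.7% bounds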;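 further: scored against the spread of the other compound wells on the same plate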
PLK1 PBD inh: inhibitors of human Plk1 polo box domain binding; P53350; Plk1 PBD phosphopeptide binding, fluorescence polarization; inhibition, %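 (tested at about 20 µM)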; actives 0.13% (n = 97,000); in the data active means inhibition above about 34%, passing the limit was not always enough
EphB4 antag: EphB4-ephrin-B2 interaction antagonism | P54760 | EphB4 LBD / TNYL-RAW-Alexa532 peptide, fluorescence polarization | inhibition, % at 7 µM | actives 0.15% (n = 97,000);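 active means inhibition above the screen-wide mean inhibition plus 3 SD, cut at about 15% in these data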;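 further: 0% = DMSO wells and 100% = excess unlabeled TNYL-RAW peptide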
PLK1 kinase inh: PLK1 (human) kinase inhibition; P53350; recombinant PLK1 kinase, TR-FRET peptide phosphorylation; inhibition, % at 10 µM; actives 0.53% (n = 97,000);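 active means inhibition of 50% or more in the single-concentration screen; inactive means inhibition below 50%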;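 further: 0% = DMSO max control and 100% = H-89 dihydrochloride min control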
FAK blocker: blocks human focal adhesion kinase activity | Q05397 | biochemical FAK kinase activity assay | inhibition, %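 (tested at 7 µM)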 | actives 0.84% (n = 97,000) | AID 727;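 further: 0% = DMSO and 100% = reference compound high control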
FAK inh confirm: FAK (human) inhibition confirmed. FAK kinase biochemical inhibition assay. inhibition, % at 7 µM. actives 28% (n = 750). shares compounds with FAK blocker
* = called active by the depositor; . = no result shown. The list is not random: actives were taken first. Their share in the collection is about 3.2%. Unless noted, no stated cut-off is given here; in the data, active means inhibition above about 19%; inactive means the rest.

SMILES	Rev-RRE block	DAT uptake mod	PLK1 PBD inh	EphB4 antag	PLK1 kinase inh	FAK blocker	FAK inh confirm
CSc1nc(-c2ccccc2)nc2c1COC(C)(C)C2	7	0.053	-2	-1	-13	-5	.
O=C1Cc2ccccc2C(=O)N1CCc1ccccc1	10	0.29	-27	-2	-22	40*	37*
N#Cc1nc(-c2cccs2)oc1NCc1ccccc1	12	1.2	-18	1	-5	22*	11
Cc1cc2c(ncn2Cc2ccccc2)c([N+](=O)[O-])c1C	11	-1	-2	1	3	3	.
O=C(NCCCn1ccnc1)c1ccc(Br)o1	7	0.022	15	1	3	-2	.
CC(C(=O)NC1CCCC1)N(C(=O)c1snc(C(N)=O)c1N)c1ccc2c(c1)OCCO2 (stereo unspecified)	6	0.57	4	3	-8	21*	4
CN(C)c1ccc(-n2cc3c(=O)n(C)c(=O)n(C)c3c2)cc1	3	-0.33	-8	0	-5	27*	8
Cc1oc(-c2ccccc2F)nc1CS(=O)(=O)CC(=O)NCc1ccco1	-35	.	-1	1	-16	27*	-1
Cc1ccc(C2NC(=O)NC3=C2CCc2ccccc23)cc1 (stereo unspecified)	12	1.2	16	3	-8	19*	-2
COc1ccc(C2C(C(=O)O)CCC(=O)N2c2ccc(OC)cc2)cc1 (stereo unspecified)	8	-0.73	6	3	-6	2	.
O=C(NNC(=O)c1cc2cc3ccccc3nc2s1)c1ccc(F)cc1	-2	.	-2	1	-9	26*	3
CNC(=S)N(Cc1ccc2c(c1)OCO2)C1CC(=O)N(c2ccc(F)cc2)C1=O (stereo unspecified)	2	-0.58	42	-6	1	-2	.
NC(=O)Cn1nnc(-c2ccccc2NC(=O)c2cnccn2)n1	1	-0.57	7	-3	8	1	.
CN1C[C@@H]2C(c3ccccc3)C3(c4ccc(C#N)cc4)CC2(C3)[C@H]1c1ccccc1 (stereo partly specified)	.	0.011	.	.	.	.	.
COc1ccc(-c2nnc(SC(C)C(=O)Nc3nccs3)n2-c2ccccc2)cc1OC (stereo unspecified)	5	0.69	-28	3	-4	49*	-2
COc1ccc2c(c1)C(C)(CCN)C(=O)N2C (stereo unspecified)	.	-0.19	.	.	.	.	.
O=C(Cn1c(=O)oc2cc(S(=O)(=O)N3CCCCCC3)ccc21)NC1CCCCCCC1	11	-0.058	23	1	12	22*	6
CCOC(=O)C(Sc1nn(C)c(=S)s1)C(C)=O (stereo unspecified)	4	0.16	-14	-7	4	2	.
CCOC(=O)c1c(C)[nH]c(O)c1C=Nc1ccccc1	-3	1.4	30	-3	-3	34*	16
O=C(NNC(=O)c1cc2cc3ccccc3nc2s1)c1cccc(Cl)c1	-17	0.26	10	-7	-23	30*	5
CCCSC1=N/C(=C\C=C\c2ccco2)C(=O)S1	18	-0.0055	-13	-1	-14	25*	5
N#Cc1cc([N+](=O)[O-])cnc1NCC(O)CO (stereo unspecified)	2	-0.062	-2	0	-4	-8	.
CCc1ccc2c(c1)[C@]1(C(=O)N2)[C@@H]2C(=O)N(Cc3ccccc3)C(=O)[C@@H]2[C@@H]2CCCN21	2	-0.11	-17	2	4	-2	.
CSc1cccc(NC(=O)c2ccco2)c1	6	0.21	-3	-2	-6	-1	.
CCc1ccc(/C=C/C(=O)c2c(C)cc(C)[nH]c2=O)cc1	3	0.78	-22	-3	-12	1	.
SMILES	Rev-RRE block	DAT uptake mod	PLK1 PBD inh	EphB4 antag	PLK1 kinase inh	FAK blocker	FAK inh confirm
NC(=O)CC(NC(=O)Cc1cccc2ccccc12)c1ccc(NCCc2ccccc2F)c([N+](=O)[O-])c1 (stereo unspecified)	.	-0.058	.	.	.	.	.
Cc1cc(Oc2ccc(-c3ccccc3)cc2)n2ncnc2n1	.	-0.82	.	.	.	.	.
CCOC(=O)c1cnc2ccc(C)cc2c1Sc1ccccc1	13	0.52	-13	15	-10	22*	2
CCOc1cc(S(=O)(=O)N(Cc2ccccc2)Cc2ccccc2)c(OCC)cc1-n1cnnn1	3	.	8	5	-2	-1	.
COc1ccc2sc3ccccc3c(=O)c2c1	2	-1.3	-1	-3	-13	29*	12
CCC(=O)c1ccc(OCC(O)CN2CCOCC2)cc1 (stereo unspecified)	5	-0.28	-20	0	-15	0	.
C=CCNC(=O)C(C(=O)OCC)C1CCCCC1 (stereo unspecified)	9	-1.6	11	-1	-7	-2	.
CCN=c1scc(C)n1/N=C/c1ccsc1	-6	0.98	8	0	-1	0	.
COc1ccc(-c2nnc(Nc3nc4c(OC)cccc4s3)o2)cc1	11	.	6	5	-8	56*	27*
CC(C)(C)OC(=O)N1CCC[C@H]1c1nnc(SCc2ccccc2Cl)o1	-5	-0.11	-1	-8	4	0	.
COc1ccc(OC)c(NC(=O)CCN2CCCCCC2)c1	-4	0.17	-8	-10	-7	3	.
CCCn1ncc(OC)c(Cl)c1=O	5	1.2	-7	10	2	0	.
CCC1=C/C(=C/N(C)c2ccccc2)C(=O)S1	16	-1	2	5	-10	-1	.
COc1cc(C2Nc3ccc4ncccc4c3C3=C2C(=O)CC(C)(C)C3)cc(OC)c1O (stereo unspecified)	6	2.7	7	-6	-4	47*	34*
COc1ccc(-n2cnnc2SCC(=O)Nc2cc(C(C)(C)C)nn2-c2ccccc2)cc1	7	-0.31	-18	1	-10	23*	12
Clc1ccc(Br)cc1-c1nc(-c2ccncc2)no1	5	-0.37	2	8	-12	28*	6
COc1ccc(-c2noc(CSc3nc(N)c(-c4ccccc4)c(=O)[nH]3)n2)cc1	2	1.5	-31	0	2	0	.
Cc1cccc(NC(=O)C2CCCN(S(=O)(=O)c3cccc4nsnc34)C2)c1 (stereo unspecified)	7	0.15	-19	5	-5	94*	-1
Cn1c(Cc2cccs2)nnc1SCC(=O)N1CCCc2ccccc21	-2	-0.23	-20	-4	-13	1	.
Cc1ccc(NC2=C(N3CCOCC3)C(=O)c3ccccc3C2=O)cc1	10	-0.58	-20	7	-10	43*	3
Cc1cccnc1NC(=O)Cn1nc(C)c([N+](=O)[O-])c1C	10	-0.12	-21	2	-6	2	.
COc1cc(OC)cc(-c2nnc(Nc3nc4c(F)cccc4s3)o2)c1	7	1.5	19	14	-15	36*	10
CCOc1cccc(CNc2ccc(O)cc2)c1OCc1ccc(Cl)cc1	0	1	13	-1	-2	30*	-1

Screening data (PubChem BioAssay)
